Assay outcomes from PubChem BioAssay.
Autophagy HCS – alters autophagy in cells; MEF GFP-LC3 puncta imaging; test concentration mostly 10 µM; calls only at 10 µM (by protocol); hit rate 0.98% among 190,000; AID 463193;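 active means percentage of spot-positive cells more than 3 SD above its plate mean, without a fluorescence outlier flag or 80% toxicity; inconclusive means no clear call, values can overlap the other calls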;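 further: spot-positive cell cutoff set from DMSO-treated cells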
bCat KO growth – beta-catenin-lacking colon tumor cell growth suppression; AID 818; hit rate 1.5% among 140,000; viability, % at 10 µM; HCT116 beta-catenin knockout viability, CellTiter-Glo, 60 h; active compounds read low;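 active means viability at or under a set limit, the compound median less 4 SD, cut at about 6% in these data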;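 further: 0% = Hyamine 1622 control at 20 µM and 100% = untreated cell control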
L major viab – Leishmania major promastigote growth inhibition. AID 1063. Leishmania major promastigotes, resazurin fluorescence viability. inhibition, % at 10 µM. hit rate 9% among 200,000; in the data active means inhibition above about 50%;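 further: promastigotes grown with compound for 44 hours at 28 °C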
Dynein cargo inh – dynein cargo transport inhibition; 3617.4 mouse cells, GR-EGFP nuclear translocation imaging; test concentration mostly 20 µM; stimulated with dexamethasone, 1 µM; active compounds read low; hit rate 0.47% among 220,000; AID 1381; z-score, hits read low;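 active means plate z-score of nuclear minus cytoplasmic receptor signal below a set negative limit, without overly bright fluorescence or cell loss, cut at about -3.5 in these data, passing the limit was not always enough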;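 further: z-score of nuclear minus cytoplasmic ring GR-EGFP intensity difference per well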
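Buffer or medium: Induction medium lacking tetracycline, stripped serum | Also added: Dexamethasone agonist, 1.0 µM final, for 30 min | Timing: 48 h induction, 1 h compound, 30 min dex at 37 °C | Detection: Formaldehyde fixation, Hoechst nuclear stain, 10x automated fluorescence imaging | Measure: Nuclear versus cytoplasmic GR-EGFP signal, averaged per well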
PTEN del growth – growth suppressors of cells with PTEN tumor suppressor deletion | HCT116 PTEN-null viability, CellTiter-Glo, 60 h; active compounds read low | viability, % at 10 µM | hit rate 1.2% among 140,000 | AID 827;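 active means viability at or below a set limit, 4 SD under the median of all tested compounds, cut at about 3.7% in these data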;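 further: PTEN knockout HCT116 line with beta catenin targeted HCT116 as companion control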
* marks the source's active call; other numbers are inactive results; i = inactive; ? = inconclusive; · = no result shown; + = active, no number. This is a sample that favours compounds with a hit; in the whole collection about 9.2% have one here.

SMILES	Autophagy HCS	bCat KO growth	L major viab	Dynein cargo inh	PTEN del growth
COc1ccc(-c2cc(=O)[nH][nH]2)cc1	i	109	76*	1.1	105
Cc1cc(C)n(-c2cccc(Cl)c2C#N)n1	·	·	·	0.79	·
O=C1C=C(NC(=O)Nc2ccc(Cl)c(Cl)c2)CCC1	i	·	-3	2	·
Cc1onc(-c2c(Cl)cccc2Cl)c1NC(=O)NC1CCSC1 (stereo not drawn)	·	·	·	0.029	·
CN(C)CCCNc1oc(-c2ccc(Cl)cc2)nc1C#N	i	77	83*	1	79
CC(C)NC(=O)/C=C/C(=O)O	i	·	-6	-0.35	·
CCn1c(SCC(=O)N/N=C(\C)c2ccncc2)nnc1-c1ccccc1	i	·	-3	-0.072	·
Cc1cccc(C)c1NC(=O)CCCSc1nnc(-c2ccc(Cl)cc2)n1-c1ccccc1	i	31	56*	0.068	40
COc1ccccc1C(=O)NC(=S)NNC(=O)c1sc2ccccc2c1Cl	i	11	90*	-1.1	19
C#CCNC(=O)C1=C[C@H](C2CCCCC2)C[C@H](OCc2ccc(CO)cc2)O1	i	·	10	2.7	·
C1=CC2CC1CC2CN1CCN(Cc2ccccc2)CC1 (stereo not drawn)	i	95	95*	0.16	87
CCOC(=O)C1(CCOc2ccccc2)CCN(Cc2cccc3c2OCO3)CC1	i	·	91*	-0.45	·
O=[N+]([O-])c1ccc(COc2ccccc2/C=N/O)cc1	i	86	-2	0.12	98
C(=N\Nc1nc2ccccc2[nH]1)/C1CCCCC1	i	·	68*	-0.45	·
Cc1ccc(OCCOCCOc2cccc3cccnc23)c(Br)c1	i	55	-1	-0.68	52
CCOC(=O)C1(CCOc2ccccc2)CCN(Cc2cc(OC)c3c(c2)OCO3)CC1	i	·	84*	-0.24	·
N#Cc1nc(Cc2cccc3ccccc23)oc1NCCN1CCCCC1	i	60	65*	-0.38	63
Cc1cc(C)n(-c2nc(NCC(C)O)c3c4c(sc3n2)COC(C)(C)C4)n1 (stereo not drawn)	i	73	6	0.31	76
CC1CCc2c(sc3nc(CN4CCOCC4)nc(N4CCc5ccccc5C4)c23)C1 (stereo not drawn)	i	61	13	-0.55	60
CC(C)(C)n1nnnc1C(c1cccc(C#N)c1)N1CCC(Cc2ccccc2)CC1 (stereo not drawn)	i	70	83*	-0.33	74
Cc1ccc(-c2cc(C(=O)NCc3ccc4c(c3)OCO4)[nH]n2)c(O)c1C	i	73	54*	-0.68	66
CCOc1cccc(-c2nnc3n2N=C(c2cc(OC)ccc2OC)CS3)c1	i	18	66*	-1	18
COc1cccc(-n2c(Cc3cc(=O)[nH]c(=O)[nH]3)nnc2SCc2cccc(C(F)(F)F)c2)c1	i	·	-4	-0.55	·
Cn1c(CNc2nc3ccccc3n2CCN2CCCCC2)nc2ccccc21	i	66	99*	-1	71
Cc1ccccc1C(=O)Oc1ccc(-c2csnn2)cc1	·	·	·	-0.8	·
SMILES	Autophagy HCS	bCat KO growth	L major viab	Dynein cargo inh	PTEN del growth
O=C(N/N=C/c1ccc(Br)s1)c1ccncc1	i	·	-6	0.53	·
Cc1ccc(C(=O)OC(C)CN2CCN(C)CC2)cc1 (stereo not drawn)	·	·	·	0.33	·
Cc1ccc2c(Cl)cc(Cl)c(OCC(=O)Nc3cc(S(=O)(=O)N(C)C)ccc3C)c2n1	i	25	69*	0.58	31
COc1cc(/C=C/C(=O)Oc2coc(CSc3ncccn3)cc2=O)cc(OC)c1OC	i	·	-8	0.16	·
COc1ccc(CN(C)Cc2nc3scc(-c4ccccc4)c3c(=O)[nH]2)cc1OC	i	36	63*	-0.29	39
COc1ccc(CC(=O)OC(C)CN2CCCCC2)cc1 (stereo not drawn)	i	·	-8	-0.77	·
N#CN(Cc1ccccc1)Cc1ccccc1	·	·	·	-0.61	·
COc1cccc(C2C(C(=O)c3cc4ccccc4o3)=C(O)C(=O)N2CCN(C)C)c1OC (stereo not drawn)	i	·	-19	-0.64	·
O=C(COc1ccc(Br)cc1CO)Nc1ccc(F)cc1	i	86	1	0.16	90
CCn1c(O)c(/C=N/N=C2CCCC2)c2ccc(C3=NNC(=O)CC3)cc21	i	96	-2	-0.61	95
Cc1cccc(OCCCN2CCCCCC2)c1	i	97	98*	-0.41	90
O=C(Nc1ccc(N2CCCC2)c(S(=O)(=O)Nc2cccc(C(F)(F)F)c2)c1)c1cccs1	i	51	92*	0.6	28
CCOc1ccc(S(=O)(=O)N2c3ccccc3CC2C)cc1 (stereo not drawn)	+	13	2	0.2	13
Cc1cc(N/N=C/c2ccccc2Br)nc2ccccc12	i	79	52*	-0.27	75
CCn1c2ccccc2c2nc3cc(OC)c(OC)cc3nc21	i	37	73*	0.62	39
CS(=O)(=O)c1nc(S(=O)(=O)c2ccc(Cl)cc2)c(NCc2ccccn2)s1	i	·	6	-0.24	·
Cc1cc(C)nc(/N=C(\N)Nc2ccc(OCc3ccccc3)cc2)n1	i	·	100*	0.78	·
COc1ccc2c(=O)c3c(=O)n(Cc4ccco4)c(-c4ccccc4)nc3oc2c1	i	96	62*	-0.23	84
O=C(NCCN1CCOCC1)c1cc2cc([N+](=O)[O-])ccc2s1	i	·	66*	0.033	·
Cc1cc(=O)oc2cc(NC(=O)c3cc([N+](=O)[O-])ccc3N3CCOCC3)ccc12	i	·	6	-0.71	·
CC1CCCC/C1=N\Nc1ccc(S(N)(=O)=O)cc1[N+](=O)[O-] (stereo not drawn)	i	84	8	-1	78
S=C(NCCCN1CCOCC1)NC1CC1	i	·	-8	0.11	·
CC(=O)Nc1nnc(-c2ccco2)o1	i	·	-7	-0.5	·
CCCCn1c(=N)n(CCOc2ccc(C)cc2)c2ccccc21	i	1.9*	97*	-0.45	1.9*
O=[N+]([O-])/C=C\c1ccc(N2CCCC2)c(F)c1	i	·	47	-2.9	·
SMILES	Autophagy HCS	bCat KO growth	L major viab	Dynein cargo inh	PTEN del growth
COc1ccccc1OCCCC(=O)Nc1nccs1	i	·	-1	-0.22	·
CC1CN(CN2C(=O)c3ccccc3C2=O)CC(C)O1 (stereo not drawn)	i	89	-4	-0.67	93
O=C(N/N=C/c1ccc(O)cc1O)/C(=C/c1ccccc1)CCO	i	32	98*	-0.23	34
COc1cc(NC(=O)c2cccc(Cl)c2)ccc1NC(=O)c1cccs1	+	·	4	0.95	·
COCCNC(=O)NC12CC3CC(CC(C3)C1)C2	i	·	12	1.1	·
O=c1oc2c(CN3CCN(CCO)CC3)c(O)ccc2cc1-c1ccccn1	·	·	·	-0.077	·
O=C(N/N=C1\C2CN3CCN(C2)CC1(c1ccccc1)C3)Nc1ccccc1	i	·	4	0.66	·
NS(=O)(=O)c1ccc(CCNC(=O)CCCCCn2c(=S)[nH]c3ccc(Br)cc3c2=O)cc1	i	·	-4	-0.92	·
